# Assay results from different studies.
# Compare with care: the assays were run in different laboratories.
# CDK4: Cyclin-dependent kinase 4 (CDK4, Homo sapiens, UniProt P11802)
# REN: Renin (REN, Homo sapiens, UniProt P00797)
# Maoa: Amine oxidase [flavin-containing] A (Maoa, Rattus norvegicus, UniProt P21396)
SMILES,target,test,conditions,inhibition
CCOC(=O)[C@H]1Cc2c(cc([N+](=O)[O-])cc2[N+](=O)[O-])[C@H](O)[C@]12C(=O)Nc1ccc(C)cc12,CDK4,"cell-free assay, inhibitor, TR-FRET",1 µM,27.1%
COCCCOc1cc(C[C@@H](C[C@H](N)[C@@H](O)C[C@H](C(=O)NCC(C)(C)C(N)=O)C(C)C)C(C)C)ccc1OC,REN,"enzyme activity, inhibitor",1 nM,11%
CCOC(=O)[C@H]1Cc2c(cc([N+](=O)[O-])cc2[N+](=O)[O-])[C@@H](O)[C@@]12C(=O)Nc1cc(Cl)ccc12,CDK4,"cell-free assay, inhibitor, TR-FRET",1 µM,61.2%
N=C(N)c1ccc2cc(OC(=O)c3ccc(N=C(N)N)cc3)ccc2c1,REN,"enzyme activity, inhibitor",10 µM,45%
CC(C)C[C@H](NC(=O)[C@H](Cc1ccccc1)NC(=O)c1cnccn1)B(O)O,"GZMA (Homo sapiens, UniProt P12544)","enzyme activity, inhibitor",33 µM,72.4%
Cn1cc(-c2cc(F)cc(N3CCn4c(cc5c4CCCC5)C3=O)c2CO)cc(Nc2ccc(N3CCN(C4COC4)CC3)cn2)c1=O,"Serine/threonine-protein kinase 3 (STK3, Homo sapiens, UniProt Q13188)","enzyme activity, inhibitor",0.1 µM,13%
Clc1ccc2c(C3CCN(CCc4c[nH]c5ccccc45)CC3)c[nH]c2c1,Maoa,"ligand displacement, radioligand",10 µM,15%
CCOC(=O)[C@H]1Cc2c(cc([N+](=O)[O-])cc2[N+](=O)[O-])[C@H](O)[C@]12C(=O)Nc1c(F)cccc12,CDK4,"cell-free assay, inhibitor, TR-FRET",1 µM,32.6%
C[C@H](C(=O)N[C@H]1COc2ccccc2[C@@H]1S(C)(=O)=O)c1ccc(F)cc1,REN,"enzyme activity, inhibitor",10 µM,-2%
CCOC(=O)[C@H]1Cc2c(cc([N+](=O)[O-])cc2[N+](=O)[O-])[C@H](O)[C@]12C(=O)Nc1ccc(Cl)cc12,CDK4,"cell-free assay, inhibitor, TR-FRET",1 µM,45.2%
O=C(Nc1cccnn1)N1CCN([C@@H]2CCOc3cc(C(F)(F)F)ccc32)CC1,Maoa,cell-free assay,20 µM,14%
C#Cc1n[nH]c2c(-c3cn(C(C)c4ccccn4)c(=O)[nH]c3=O)cc(F)cc12 (stereo not shown),"Tyrosine-protein kinase Fer (FER, Homo sapiens, UniProt P16591)","enzyme activity, inhibitor",1 µM,6.8%
COc1cc(Nc2ncc(F)c(Nc3ccc4c(n3)NC(=O)C(C)(C)O4)n2)cc(OC)c1OC,"Serine/threonine-protein kinase DCLK1 (DCLK1, Homo sapiens, UniProt O15075)",binding,10 µM,59%
